Assay results taken from ChEMBL document CHEMBL1123827, “Alpha 2-adrenergic agonists/antagonists: the synthesis and structure-activity relationships of a series of indolin-2-yl and tetrahydroquinolin-2-yl imidazolines” (J Med Chem, 1987).

Legend:
[1] = target: T1, Adrenergic receptor alpha-2 (Rattus norvegicus, UniProt P22086+P19328+P22909); assay: Binding affinity against alpha-2 adrenergic receptor was determined by the displacement of [3H]clonidine from rat brain cortical membranes; format: cell membranes, Membrane
T1 sequence (P22086 whole entry): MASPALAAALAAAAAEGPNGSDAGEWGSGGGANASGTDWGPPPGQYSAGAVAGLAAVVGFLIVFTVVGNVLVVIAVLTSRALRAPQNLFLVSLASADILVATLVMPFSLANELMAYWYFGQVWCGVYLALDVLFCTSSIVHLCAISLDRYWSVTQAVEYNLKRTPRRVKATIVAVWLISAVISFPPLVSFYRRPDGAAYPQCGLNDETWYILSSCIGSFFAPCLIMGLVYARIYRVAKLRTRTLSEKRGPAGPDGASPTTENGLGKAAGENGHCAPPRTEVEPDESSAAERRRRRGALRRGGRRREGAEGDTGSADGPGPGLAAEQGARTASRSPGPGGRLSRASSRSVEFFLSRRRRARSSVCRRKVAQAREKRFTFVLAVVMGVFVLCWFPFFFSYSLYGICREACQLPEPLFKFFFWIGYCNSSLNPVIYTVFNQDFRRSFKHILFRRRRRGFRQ
T1 sequence (P19328 whole entry): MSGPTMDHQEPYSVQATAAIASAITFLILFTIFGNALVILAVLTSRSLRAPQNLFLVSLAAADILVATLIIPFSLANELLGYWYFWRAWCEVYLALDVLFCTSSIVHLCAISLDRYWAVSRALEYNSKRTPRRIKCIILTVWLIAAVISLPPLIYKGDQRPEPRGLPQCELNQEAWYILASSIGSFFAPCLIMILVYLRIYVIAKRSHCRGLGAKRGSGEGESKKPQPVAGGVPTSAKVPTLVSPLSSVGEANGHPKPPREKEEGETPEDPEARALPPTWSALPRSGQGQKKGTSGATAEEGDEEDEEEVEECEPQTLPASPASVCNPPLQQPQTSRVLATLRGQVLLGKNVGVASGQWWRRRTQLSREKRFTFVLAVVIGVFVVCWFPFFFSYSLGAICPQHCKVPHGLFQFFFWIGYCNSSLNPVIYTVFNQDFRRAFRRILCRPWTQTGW
T1 sequence (P22909 whole entry): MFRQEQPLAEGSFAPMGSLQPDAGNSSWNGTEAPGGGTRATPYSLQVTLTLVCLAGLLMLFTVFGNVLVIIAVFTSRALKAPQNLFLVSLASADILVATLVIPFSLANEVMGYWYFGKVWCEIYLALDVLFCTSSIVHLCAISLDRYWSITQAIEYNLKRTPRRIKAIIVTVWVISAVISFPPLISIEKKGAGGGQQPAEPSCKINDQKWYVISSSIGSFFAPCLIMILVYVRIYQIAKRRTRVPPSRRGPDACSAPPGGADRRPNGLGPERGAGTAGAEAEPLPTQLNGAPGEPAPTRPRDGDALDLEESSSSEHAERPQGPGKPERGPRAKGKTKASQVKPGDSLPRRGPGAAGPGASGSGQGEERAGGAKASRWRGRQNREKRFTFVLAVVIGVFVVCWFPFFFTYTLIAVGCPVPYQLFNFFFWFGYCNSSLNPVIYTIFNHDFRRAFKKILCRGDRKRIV

[2] = target: T1, Adrenergic receptor alpha-2; assay: Alpha-2 adrenergic receptor antagonistic activity in rat vas deferens vs clonidine; format: functional, tissue-based
[3] = target: T1, Adrenergic receptor alpha-2; assay: Alpha-2 adrenergic receptor antagonistic activity in rat vas deferens vs clonidin; format: functional, tissue-based
Outline: (§1)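 Vasa deferentia from Sprague-Dawley rats (180–250 g) mounted between platinum ring electrodes at 1 g resting tension in oxygenated Krebs at 37 °C. Single-pulse electrical stimulation (1 ms, 0.15 Hz, lowest voltage giving maximal contraction).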

Mus musculus = assay: Antagonistic activity against clonidine-induced antinociception in mouse after po administration; format: functional
Outline: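 Swiss Webster mice (18–24 g), 10 per treatment. Test compound was given orally in 0.9% NaCl at 10 mL/kg. […] Mice were observed 5–10 min after PPQ, and those writhing at least 3 times were counted as percent reversal.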

[4] = target: T1, Adrenergic receptor alpha-2; assay: Alpha-2 adrenergic receptor agonistic activity in rat vas deferens.
[5] = target: T2, Adrenergic receptor alpha-1 (Rattus norvegicus, UniProt P15823+P23944+P43140); assay: The compound was evaluated for the alpha-1 adrenergic receptor antagonistic activity in rat vas deferens vs methoxamine alpha-1 adrenoceptor antagonism; format: functional, tissue-based
T2 sequence (P15823 whole entry): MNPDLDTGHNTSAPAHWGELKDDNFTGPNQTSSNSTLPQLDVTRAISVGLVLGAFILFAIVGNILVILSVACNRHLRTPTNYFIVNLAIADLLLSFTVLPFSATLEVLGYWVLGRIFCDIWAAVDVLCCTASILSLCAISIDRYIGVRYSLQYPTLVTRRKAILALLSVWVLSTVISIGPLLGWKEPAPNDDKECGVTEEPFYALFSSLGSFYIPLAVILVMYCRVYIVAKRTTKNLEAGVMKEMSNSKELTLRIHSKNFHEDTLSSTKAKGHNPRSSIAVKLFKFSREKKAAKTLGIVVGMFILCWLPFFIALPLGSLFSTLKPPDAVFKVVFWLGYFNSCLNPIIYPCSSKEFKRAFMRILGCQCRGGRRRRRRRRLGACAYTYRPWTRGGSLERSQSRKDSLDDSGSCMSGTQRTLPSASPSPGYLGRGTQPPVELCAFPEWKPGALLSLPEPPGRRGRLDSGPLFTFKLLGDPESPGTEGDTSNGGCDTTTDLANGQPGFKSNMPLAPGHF
T2 sequence (P23944 whole entry): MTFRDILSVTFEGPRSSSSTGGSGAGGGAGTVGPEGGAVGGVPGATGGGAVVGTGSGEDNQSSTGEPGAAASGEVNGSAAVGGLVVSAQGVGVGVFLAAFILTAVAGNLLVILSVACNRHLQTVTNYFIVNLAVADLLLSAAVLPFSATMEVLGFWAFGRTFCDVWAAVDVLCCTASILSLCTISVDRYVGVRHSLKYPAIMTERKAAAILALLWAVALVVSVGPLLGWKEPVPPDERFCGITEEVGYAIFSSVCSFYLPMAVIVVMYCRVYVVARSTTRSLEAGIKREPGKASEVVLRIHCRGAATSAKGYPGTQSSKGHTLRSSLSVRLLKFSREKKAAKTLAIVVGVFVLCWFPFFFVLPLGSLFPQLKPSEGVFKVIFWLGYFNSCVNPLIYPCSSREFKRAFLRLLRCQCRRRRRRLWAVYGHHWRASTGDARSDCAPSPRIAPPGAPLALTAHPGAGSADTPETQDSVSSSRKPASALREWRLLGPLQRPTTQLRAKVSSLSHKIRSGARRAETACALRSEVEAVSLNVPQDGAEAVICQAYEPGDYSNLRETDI
T2 sequence (P43140 whole entry): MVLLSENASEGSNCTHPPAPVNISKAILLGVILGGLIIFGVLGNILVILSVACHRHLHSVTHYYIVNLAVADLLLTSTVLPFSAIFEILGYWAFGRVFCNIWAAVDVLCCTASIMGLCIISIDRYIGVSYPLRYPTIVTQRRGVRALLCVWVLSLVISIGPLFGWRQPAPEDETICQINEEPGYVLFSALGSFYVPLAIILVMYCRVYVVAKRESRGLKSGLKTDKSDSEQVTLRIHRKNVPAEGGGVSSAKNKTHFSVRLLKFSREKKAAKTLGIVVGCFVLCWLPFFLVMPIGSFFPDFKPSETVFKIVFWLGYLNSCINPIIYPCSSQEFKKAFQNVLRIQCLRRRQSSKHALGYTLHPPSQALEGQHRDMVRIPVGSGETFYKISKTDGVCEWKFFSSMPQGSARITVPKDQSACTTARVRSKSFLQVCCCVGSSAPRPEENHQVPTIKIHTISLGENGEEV
Outline: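 Vasa deferentia from Sprague-Dawley rats (180–250 g) mounted at 1 g resting tension in oxygenated Krebs at 31 °C. Methoxamine was the reference α1 agonist. Agonist concentration-effect curves were run without and with at least three antagonist concentrations after 10 min preincubation. Potency was taken from Schild analysis, mean of at least three preparations from separate animals.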

[6] = target: T2, Adrenergic receptor alpha-1; assay: Binding affinity against alpha-1 adrenergic receptor was determined by the displacement of [3H]prazosin from rat brain cortical membranes; value ranges from 4.6-30.6; format: cell membranes, Membrane
Outline: (§2)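 Rat cortex was homogenized in 50 mM Tris pH 7.7, washed twice by centrifugation at 48000g and resuspended in 150 volumes. […] Nonspecific binding was defined with 10 μM phentolamine. Bound label was counted on filters, in triplicate. IC50 by logit plot, converted to Ki by Cheng-Prusoff.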

[7] = target: T1, Adrenergic receptor alpha-2; assay: The compound was evaluated for the alpha-2 adrenergic receptor antagonistic activity in rat vas deferens vs clonidin; format: functional, tissue-based; outline: as §1
[8] = target: T2, Adrenergic receptor alpha-1; assay: Binding affinity against alpha-1 adrenergic receptor was determined by the displacement of [3H]prazosin from rat brain cortical membranes; value ranges from 6.06-7.06; format: cell membranes, Membrane; outline: as §2
[9] = target: T1, Adrenergic receptor alpha-2; assay: The compound was evaluated for the alpha-2 adrenergic receptor agonistic activity in rat vas deferens; the effect was not yohimbine reversible.
[10] = target: T2, Adrenergic receptor alpha-1; assay: Binding affinity against alpha-1 adrenergic receptor was determined by the displacement of [3H]prazosin from rat brain cortical membranes; value ranges from 7.8-34.6; format: cell membranes, Membrane; outline: as §2
[11] = target: T3, Adrenergic receptor alpha-2 (Rattus norvegicus) (UniProt P22086+P19328+P22909); assay: The compound was evaluated for the alpha-2 adrenergic receptor antagonistic activity in rat vas deferens vs clonidin; l = compound contracted the tissue at 100nM, which is an alpha-1 agonist like response; format: functional, tissue-based; details: filed as agonist
[12] = target: T3, Adrenergic receptor alpha-2 (Rattus norvegicus); assay: The compound was evaluated for the alpha-2 adrenergic receptor antagonistic activity in rat vas deferens vs clonidine; i = the compound contracted the tissue at 100 nM; format: functional, tissue-based; details: filed as agonist; outline: as §1

SMILES	Ki [1] [nM]	pA2 [3]	ED50 (Mus musculus) [mg/kg]	also measured
Cn1c(C2=NCCN2)cc2ccccc21	> 1000	–	–	pA2 [2]: > 6
CN1c2ccc(Cc3ccccc3)cc2CC1C1=NCCN1 (stereo not given)	53.6	7.59	> 100	–
CCCN1c2ccccc2CC1C1=NCCN1 (stereo not given)	1.93	8.76	100	–
c1ccc(CCN2c3ccccc3CC2C2=NCCN2)cc1 (stereo not given)	6	–	6	–
C[C@@H]1Cc2ccccc2N[C@@H]1C1=NCCN1	> 1000	< 6	–	IC50 [4]: > 1000 nM
CN1c2ccccc2CC1CC1=NCCN1 (stereo not given)	355	–	–	pA2 [2]: < 6
C[C@H]1c2ccccc2N(C)[C@@H]1C1=NCCN1	72.3	6.96	–	IC50 [4]: > 1000 nM
CN1c2ccccc2CC1C1=NCCN1 (stereo not given)	0.45	8.65	1.3	pA2 [5]: 7.75; Ki [6]: 10.5 nM
COC(=O)[C@@H]1[C@H]2C[C@H]3c4[nH]c5ccccc5c4CCN3C[C@@H]2CC[C@@H]1O [YOHIMBINE]	–	–	0.6	–
CCC[C@@]1(C2=NCCN2)Cc2ccccc2N1C	260	6.6	–	IC50 [4]: > 1000 nM
CN1c2ccccc2C[C@@]1(C)C1=NCCN1	3.4	–	–	pA2 [7]: 7.55; IC50 [4]: > 300 nM
CN1c2ccccc2CCC1C1=NCCN1 (stereo not given)	1.52	8.13	–	–
CN1c2ccc(Cl)cc2CC1C1=NCCN1 (stereo not given)	1.9	8.56	–	–
c1ccc2c(c1)OCC(C1=NCCN1)O2 (stereo not given) [IDAZOXAN]	–	–	1.6	–
CN1c2c(Cl)cc(Cl)cc2CC1C1=NCCN1 (stereo not given)	12.3	8	–	–
c1ccc2c(c1)CCN2C1=NCCN1	> 1000	–	–	–
C=CCN1c2ccccc2CC1C1=NCCN1 (stereo not given)	0.47	–	–	pA2 [5]: 8.02; Ki [8]: 6.56 nM; pA2 [2]: 9.07

SMILES	Ki [1] [nM]	pA2 [3]	ED50 (Mus musculus) [mg/kg]	also measured
COC[C@@]1(C2=NCCN2)Cc2ccccc2N1C	38	–	–	IC50 [9]: 131 nM
C[C@@H]1c2ccccc2N(C)[C@@H]1C1=NCCN1	6.9	–	> 300	pA2 [7]: < 6; IC50 [4]: 3.29 nM
CC(C)N(C[C@@]1(C2=NCCN2)Cc2ccccc2N1C)C(C)C	25.1	–	–	IC50 [4]: 94.8 nM
CN1c2ccc(F)cc2CC1C1=NCCN1 (stereo not given)	0.91	8.45	–	pA2 [5]: 8.03; Ki [10]: 16.4 nM
Cn1c(CC2=NCCN2)cc2ccccc21	46.7	–	100	pA2 [2]: 7.48
CCN1c2ccccc2CC1C1=NCCN1 (stereo not given)	0.91	8.91	2.6	–
c1ccc(CN2c3ccccc3CC2C2=NCCN2)cc1 (stereo not given)	2.3	7.93	7	–
c1ccc2c(c1)CC(C1=NCCN1)N2 (stereo not given)	2.11	–	–	pA2 [2]: 8.16
CN(CC1=NCCN1)c1ccccc1	3.9	–	–	pA2 [11]: Agonist
CN1c2c(Cl)cccc2CC1C1=NCCN1 (stereo not given)	0.72	–	0.1	pA2 [7]: 8.8
c1ccc(N2c3ccccc3CC2C2=NCCN2)cc1 (stereo not given)	4.2	–	–	pA2 [12]: Agonist
CCCCN1c2ccccc2CC1C1=NCCN1 (stereo not given)	3.5	–	4	pA2 [2]: 8.8
C=CC[C@@]1(C2=NCCN2)Cc2ccccc2N1C	77	–	–	pA2 [7]: 6.96; IC50 [4]: > 1000 nM
CCOCCN1c2ccccc2CC1C1=NCCN1 (stereo not given)	26	–	20.5	pA2 [2]: 7.81
C[C@@H]1Cc2ccccc2N(C)[C@@H]1C1=NCCN1	719	5.88	–	–
c1ccc2c(c1)CCC(C1=NCCN1)N2 (stereo not given)	13.8	8.03	–	–
